In data set [1] the test system is Lipid bilayer. Description: Binding affinity to phosphatidylcholine/phosphatidylethanolamine/phosphatidylinositol/ergosterol large unilamellar vesicle assessed as induction of calcein leakage at 2 to 32 uM after 15 mins by spectrofluorophotometric method. The method in brief: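 Large unilamellar vesicles were made from PG/CL/PE (2:1:7), PC/PE/PI/ergosterol (5:4:1:2) or PC/cholesterol (10:1), loaded with 70 mM calcein in Tris/NaCl/EDTA buffer at pH 7.4, frozen and thawed 20 times, and extruded through 100 nm filters. Free dye was removed by gel filtration, and peptide-induced calcein release was measured.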

The subject of data set [2] is Candida albicans. Description: Disruption of cytoplasmic membrane electrical potential in Candida albicans cgmcc 2.2086 at MFC after 800 secs by DiSC3-5 dye-based fluorescence spectrophotometric method. It counts as functional, organism-based. The method in brief:
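Cells were loaded with the membrane potential-sensitive dye DiSC3-5, and its release on peptide treatment (various concentrations, including 1× MBC/MFC) was monitored as increasing fluorescence over 800 s.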

Data set [3] has as its system Escherichia coli. Description: Antibacterial activity against Escherichia coli ATCC 25922 after 18 hrs in presence of 12.5% human heat-inactivated serum by broth dilution method. The class given is functional. Conditions: ATCC 25922, 18 h. A general note: In broth dilution the organism is exposed to a series of concentrations in liquid medium.
Data set [4] has as its system Escherichia coli. Description: Antibacterial activity against Escherichia coli ATCC 25922 after 18 hrs in presence of 25% human heat-inactivated serum by broth dilution method. It counts as functional. Conditions: ATCC 25922, 18 h.
The test system of data set [5] is Escherichia coli. Description: Bactericidal activity against Escherichia coli ATCC 25922 at MBC after 5 hrs by time-kill assay. The class given is functional. Summed up:
(§1)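 Time-kill: E. coli ATCC 25922 or C. albicans cgmcc 2.2086 was exposed to peptide at 1× MBC/MFC. At intervals, aliquots were diluted and spread on MHA (bacteria, counted after 24 h at 37 °C) or YPDA (yeast, counted after 48 h at 28 °C). Values are means of three independent assays.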

The subject of data set [6] is Candida albicans. Description: Fungicidal activity against Candida albicans cgmcc 2.2086 at MFC after 5 hrs by time-kill assay. It counts as functional. Summed up: as §1
Data set [7] deals with Candida albicans. Description: Induction of cell wall permeabilization in Candida albicans cgmcc 2.2086 assessed as increase in NPN uptake by fluorescence spectrophotometric method. The class given is functional, organism-based. Summed up:
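Log-phase cells at OD600 0.2 in 5 mM HEPES (pH 7.4, 5 mM glucose) were preloaded with 10 μM NPN for 30 min, then peptide was added. Fluorescence (ex 350/em 420 nm) was followed until it plateaued and converted to % NPN uptake against initial and maximal fluorescence. Triplicate.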

In data set [8] the test system is Escherichia coli. Description: Induction of cell wall permeabilization in Escherichia coli ATCC 25922 assessed as increase in NPN uptake at 2 uM by fluorescence spectrophotometric method relative to control. The class given is functional. The method in brief: (§2)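 Log-phase E. coli ATCC 25922 or C. albicans cgmcc 2.2086 at OD600 0.2 in 5 mM HEPES pH 7.4 with 5 mM glucose was preloaded 30 min with 10 μM NPN, then peptide was added. Fluorescence (ex 350, em 420 nm) was followed until it plateaued and converted to % uptake against a 100% reference. Run in triplicate.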

Data set [9] has as its system Candida albicans. Description: Induction of cell wall permeabilization in Candida albicans cgmcc 2.2086 assessed as increase in NPN uptake at 2 uM by fluorescence spectrophotometric method relative to control. It counts as functional. The method in brief: as §2
Data set [10] deals with Lipid bilayer. Description: Binding affinity to phosphatidylglycerol/cardiolipin/phosphatidylethanolamine large unilamellar vesicle assessed as induction of calcein leakage at 32 uM after 15 mins by spectrofluorophotometric method relative to control. Summed up: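 Compositions were PG/CL/PE 2:1:7 w/w/w (E. coli membrane mimic; lines 4,5) and PC/PE/PI/ergosterol 5:4:1:2 w/w/w/w (fungal membrane mimic; lines 2,3). Lipids underwent 20 freeze–thaw cycles and were extruded through 100 nm filters; free calcein was removed by gel filtration.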

The test system of data set [11] is Candida albicans. Description: Induction of membrane damage in Candida albicans cgmcc 2.2086 assessed as membrane deformation at MFC after 1 hr by scanning electron microscopy. It counts as functional, organism-based. The method in brief:
(§3)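 E. coli ATCC 25922 was treated at 1× MBC and C. albicans cgmcc 2.2086 at 1× MFC, each for 1 h. Untreated control cells were processed in parallel without peptide. Surface morphology was imaged by AFM and SEM, and ultrastructure by TEM.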

The subject of data set [12] is Candida albicans. Description: Induction of membrane damage in Candida albicans cgmcc 2.2086 assessed as intracellular content leakage at MFC after 1 hr by scanning electron microscopy. It counts as functional, organism-based. Summed up:
(§4)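 E. coli ATCC 25922 or C. albicans cgmcc 2.2086 were treated with peptide at 1× MBC/MFC for 1 h alongside peptide-free controls, then imaged by AFM, SEM or TEM for membrane and ultrastructural changes.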

Data set [13] concerns Candida albicans. Description: Induction of membrane damage in Candida albicans cgmcc 2.2086 assessed as membrane deformation at MFC after 1 hr by atomic force microscopy. It counts as functional, organism-based. The method in brief: as §3
The subject of data set [14] is Escherichia coli. Description: Change in membrane morphology in Escherichia coli ATCC 25922 assessed as loss of intracellular contents at MBC after 1 hr by transmission electron microscopy. It counts as functional, organism-based. Summed up: as §4
Data set [15] concerns Candida albicans. Description: Induction of membrane damage in Candida albicans cgmcc 2.2086 assessed as empty regions formation of cytoplasm at MFC after 1 hr by transmission electron microscopy. It counts as functional, organism-based. Summed up: as §4
Data set [16] has as its system Escherichia coli. Description: Induction of reactive oxygen species generation in Escherichia coli ATCC 25922 at 0.5 to 4 uM after 1 hr by DCFH-DA dye-based spectrofluorophotometric method. It counts as functional, organism-based. The method in brief:
(§5)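 E. coli ATCC 25922 and C. albicans cgmcc 2.2086 cells were exposed to a range of peptide concentrations up to 32 μM. ROS levels were read by fluorescence and expressed relative to untreated cells. Values are mean ± SEM of three independent experiments.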

The subject of data set [17] is Candida albicans. Description: Induction of reactive oxygen species generation in Candida albicans cgmcc 2.2086 after 1 hr by DCFH-DA dye-based spectrofluorophotometric method. It counts as functional, organism-based. The method in brief:
as §5

In data set [18] the test system is Lipopolysaccharide (LPS). Description: Displacement of BODIPY-TR-cadaverine from Escherichia coli O111:B4 LPS at 4 uM after 1 hr by spectrofluorophotometric method relative to control. Summed up:
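Fluorescence-based displacement assay: peptide displaces BODIPY-TR-cadaverine from LPS; polymyxin B served as the LPS-binding reference.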

Data set [19] has as its system Lipopolysaccharide (LPS). Description: Binding affinity to Escherichia coli O111:B4 LPS by SPR spectroscopy. The method in brief: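 Surface plasmon resonance with the peptide immobilized and LPS flowed over it at 3.125−25 μg/mL; binding recorded in response units (RU).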
Data set [20] relates to RAW264.7. Description: Induction of endotoxin-neutralization in mouse RAW264.7 cells assessed as inhibition of LPS-induced nitric oxide production after 18 hrs by Griess assay. It counts as functional, cell-based. The method in brief: (§6)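 RAW 264.7 cells were stimulated with 50 ng/mL LPS with or without peptide at various concentrations. TNF-α in supernatants was measured by ELISA and NO by Griess reagent. Mean ± SEM of three independent experiments, compared against LPS alone.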
(In general: Nitrite, measured by Griess reagent, commonly stands in for NO production.)

The test system of data set [21] is RAW264.7. Description: Induction of endotoxin-neutralization in mouse RAW264.7 cells assessed as inhibition of LPS-induced nitric oxide production at 16 uM after 18 hrs by Griess assay relative to control. The class given is functional. The following applies: RAW264.7, 18 h. The method in brief:
as §6

Data set [22] deals with RAW264.7. Description: Immunostimulatory activity in mouse RAW264.7 cells assessed as induction of TNFalpha secretion by ELISA. It counts as cell-based. The method in brief: (§7)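 RAW 264.7 macrophages were exposed to peptide at various concentrations. TNF-α in culture supernatants was measured by ELISA and NO by Griess reagent. Values are means ± SEM of three independent experiments.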
Background: An ELISA detects its analyte on a solid surface through an enzyme-linked reagent.

Data set [23] deals with RAW264.7. Description: Immunostimulatory activity in mouse RAW264.7 cells assessed as induction of nitric oxide production by Griess assay. It counts as cell-based. Summed up: as §7

The source made the active and inactive calls. The calls are words filed in the database; no cut-off is given here. Where only a bound is given, the exact number is not on record here.

As for `CC[C@H](C)[C@H](NC(=O)CN)C(=O)NCC(=O)N[C@@H](C)C(=O)N[C@H](C(=O)N[C@@H](CC(C)C)C(=O)N[C@@H](CCCCN)C(=O)N[C@H](C(=O)N[C@@H](CC(C)C)C(=O)N[C@H](C(=O)N[C@H](C(=O)NCC(=O)N[C@@H](CC(C)C)C(=O)N1CCC[C@H]1C(=O)N[C@@H](C)C(=O)N[C@@H](CC(C)C)C(=O)N[C@H](C(=O)N[C@@H](CO)C(=O)N[C@@H](Cc1c[nH]c2ccccc12)C(=O)N[C@H](C(=O)N[C@@H](CCCCN)C(=O)N[C@@H](CCCNC(=N)N)C(=O)N[C@@H](CCCCN)C(=O)N[C@@H](CCCNC(=N)N)C(=O)N[C@@H](CCC(N)=O)C(=O)N[C@@H](CCC(N)=O)C(N)=O)[C@@H](C)CC)[C@@H](C)CC)[C@@H](C)O)[C@@H](C)O)C(C)C)C(C)C` [MELITTIN], the result with Lipid bilayer [1] and in the data set with Candida albicans [2] was Active.
Turning to H-RRIRIIIRIRR-NH2, the MIC with Escherichia coli [3] and in the data set with Escherichia coli [4] was 4 µM in each case. For the same molecule, the Activity is over 99.99% with Escherichia coli [5]; over 99.99% in the data set on Candida albicans [6]; “Dose-dependent effect” with Candida albicans [7]; over 70% in the data set on Escherichia coli [8]; 20% in the data set on Candida albicans [9]; 63% with Lipid bilayer [10]. Besides, the Activity entry is “Dose-dependent effect” with Candida albicans [17], “Dose-dependent effect” in the data set on Lipopolysaccharide (LPS) [19], “Non-Toxic” with RAW264.7 [22] and “Non-Toxic” in the data set on RAW264.7 [23]. In addition, the result with Candida albicans [11], in the data set on Candida albicans [12], in the data set with Candida albicans [13], in the data set on Escherichia coli [14] and in the data set with Candida albicans [15] was Active. Besides, the result in the data set on Escherichia coli [16] was inactive. In addition, the inhibition – broadly, the drop in the measured response relative to a control, in per cent – in the data set on Lipopolysaccharide (LPS) [18] is 68%; in the data set on RAW264.7 [20], “Dose-dependent effect”. For the same molecule, the inhibition at 16 µM in the data set on RAW264.7 [21] was determined as 100%.

The values are drawn from ChEMBL document CHEMBL4177755, “Combating Drug-Resistant Fungi with Novel Imperfectly Amphipathic Palindromic Peptides” (J Med Chem, 2018).
